For assay [1], the target named is T1, NAD-dependent protein deacetylase sirtuin-2 (Homo sapiens, UniProt Q8IXJ6).
T1 sequence (Q8IXJ6 whole entry): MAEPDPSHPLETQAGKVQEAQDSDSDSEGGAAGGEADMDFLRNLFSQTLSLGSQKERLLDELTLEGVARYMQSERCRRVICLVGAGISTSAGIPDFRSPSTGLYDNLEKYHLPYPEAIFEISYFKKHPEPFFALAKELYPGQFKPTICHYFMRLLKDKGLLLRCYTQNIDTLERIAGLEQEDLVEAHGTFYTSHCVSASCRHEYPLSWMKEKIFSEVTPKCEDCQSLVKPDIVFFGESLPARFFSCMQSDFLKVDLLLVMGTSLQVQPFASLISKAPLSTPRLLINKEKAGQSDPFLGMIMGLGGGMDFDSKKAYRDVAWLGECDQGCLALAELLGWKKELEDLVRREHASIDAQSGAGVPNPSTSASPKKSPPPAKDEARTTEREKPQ
Briefly: Inhibition of human SIRT2 deacetylation activity using H3K9Ac as substrate preincubated for 15 mins in presence of NAD+ by HPLC analysis. The method in brief:
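In vitro sirtuin reaction mixture with compound at a range of concentrations. Compound was preincubated with NAD+ and the enzyme before the substrate peptide was added. IC50 taken from the concentration series.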

The target of assay [2] is T1, NAD-dependent protein deacetylase sirtuin-2. Description: Inhibition of human SIRT2 deacetylation activity using H3K9Ac as substrate in presence of NAD+ by HPLC analysis.
The species entered for another assay is Homo sapiens. Briefly: Selectivity ratio of IC50 for inhibition of human SIRT1 deacetylation activity to IC50 for inhibition of human SIRT2 deacetylation activity. Summed up:
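Ratio of SIRT1 deacetylase IC50 to SIRT2 deacetylase IC50, both measured with compound, NAD+ and enzyme preincubated before peptide substrate addition.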

The target of assay [3] is T2, Protein cereblon/NAD-dependent protein deacetylase sirtuin-3, mitochondrial (Homo sapiens) (UniProt Q9NTG7+Q96SW2). Description: Protac activity at CRBN/SIRT3 in human BT549 cells assessed as SIRT3 degradation at 5 to 10 uM after 48 hrs by immunoblot analysis. The conditions noted are these: BT-549, dose microM 5-10, time 48.0 hrs. The class given is cell-based. The method in brief: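 MCF7 or BT-549 cells exposed to inhibitor at the indicated concentrations for 48 h; SIRT1, SIRT2 and SIRT3 levels read by immunoblot.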
In general terms: Immunoblotting shows a protein as a band on a membrane.

Assay [4] has as its target Protein cereblon/NAD-dependent protein deacetylase sirtuin-2 (Homo sapiens) (UniProt Q8IXJ6+Q96SW2). Description: Protac activity at CRBN/SIRT2 in human MCF7 cells assessed as SIRT2 degradation at 25 uM by immunoblot analysis. The format is cell-based. The method in brief:
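MCF7 cells treated at a fixed concentration (10 or 25 μM) and harvested at several incubation times; SIRT2 level read by immunoblot.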

Assay [5] deals with T2, Protein cereblon/NAD-dependent protein deacetylase sirtuin-3, mitochondrial (Homo sapiens). Briefly: Protac activity at CRBN/SIRT3 in human HEK293T cells stably expressing flag-tagged K-Ras4a-G12V assessed as inhibition of SIRT2 defatty-acylation at 1 uM incubated for 48 hrs by immunoblot analysis. The class given is cell-based. Particulars: HEK-293T. Summed up: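 HEK 293T cells stably overexpressing Flag-tagged K-Ras4a-G12V (confirmed by pan-Ras blot) were exposed to 1 μM compound for 48 h. SIRT1, SIRT2 and SIRT3 levels were then read by immunoblot.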

Assay [6] relates to MDA-MB-231. Briefly: Cytotoxicity against human MDA-MB-231 cells assessed as reduction in cell viability after 72 hrs. The class given is functional, cell-based. Summed up: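 Cells incubated with compound or thalidomide for 72 h; cell viability read out at the end of exposure.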
The next assay relates to MCF7. Briefly: Cytotoxicity against human MCF7 cells assessed as reduction in cell viability at 1 uM after 72 hrs. The format is functional, cell-based.
For assay [7], the system named is MDA-MB-231. Description: Cytotoxicity against human MDA-MB-231 cells assessed as reduction in cell viability at 1 uM after 72 hrs. The format is functional, cell-based.
Assay [8] concerns the target T2, Protein cereblon/NAD-dependent protein deacetylase sirtuin-3, mitochondrial (Homo sapiens). Briefly: Protac activity at CRBN/SIRT3 in human HEK293T cells assessed as abundance ratio at 5 uM incubated for 16 hrs by TMT global proteomics assay relative to DMSO. Particulars: HEK-293T. The class given is cell-based. The method in brief: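 HEK 293T cells given 5 μM compound for 16 h. Global proteomics used Tandem Mass Tag labelling, and each sirtuin's abundance is given as a ratio of treated to DMSO-treated cells.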

Molecules are shown by their SMILES. Calls of active or inactive are those of the source. No cut-off for these calls is given here.

T2 sequence (Q96SW2 whole entry, looked up): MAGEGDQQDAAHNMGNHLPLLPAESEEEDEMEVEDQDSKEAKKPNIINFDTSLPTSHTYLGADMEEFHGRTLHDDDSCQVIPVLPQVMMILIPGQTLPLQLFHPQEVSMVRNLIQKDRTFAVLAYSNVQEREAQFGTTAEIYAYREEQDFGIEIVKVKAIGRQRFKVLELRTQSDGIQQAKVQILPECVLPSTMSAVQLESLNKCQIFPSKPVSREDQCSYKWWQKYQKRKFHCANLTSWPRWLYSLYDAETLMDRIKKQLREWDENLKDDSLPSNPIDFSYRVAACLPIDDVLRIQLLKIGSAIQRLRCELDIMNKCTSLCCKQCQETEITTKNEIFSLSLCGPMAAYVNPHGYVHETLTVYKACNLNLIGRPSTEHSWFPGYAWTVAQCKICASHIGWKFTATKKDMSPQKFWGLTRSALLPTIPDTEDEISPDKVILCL
T2 sequence (Q9NTG7 whole entry, looked up): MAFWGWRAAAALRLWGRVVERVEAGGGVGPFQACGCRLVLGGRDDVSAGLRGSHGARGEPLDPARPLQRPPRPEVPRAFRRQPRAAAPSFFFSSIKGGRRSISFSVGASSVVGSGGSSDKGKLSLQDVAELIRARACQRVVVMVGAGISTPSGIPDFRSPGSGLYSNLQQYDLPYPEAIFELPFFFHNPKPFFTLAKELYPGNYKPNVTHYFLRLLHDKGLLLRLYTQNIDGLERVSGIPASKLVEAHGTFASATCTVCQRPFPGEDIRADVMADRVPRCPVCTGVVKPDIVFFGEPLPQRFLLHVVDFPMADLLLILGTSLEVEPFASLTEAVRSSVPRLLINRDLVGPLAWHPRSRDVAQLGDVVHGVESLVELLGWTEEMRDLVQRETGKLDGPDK
Chain of Protein cereblon/NAD-dependent protein deacetylase sirtuin-2 (Homo sapiens) (Q96SW2 whole entry, looked up, one chain of several): as the sequence (Q96SW2 whole entry, looked up) above

Regarding `CCCCCCCCCCCCCC(=S)NCCCC[C@H](NC(=O)CCOCCOCCOCCOCCNc1cccc2c1C(=O)N(C1CCC(=O)NC1=O)C2=O)C(=O)Nc1ccccc1` (stereo not given in full), the IC50 in assay [1] came to 0.078 µM; in assay [2], 0.093 µM. Besides, the Ratio IC50 in the assay listed under Homo sapiens is 500. In addition, the result (in assay [3]; in [4]; in assay [5]; in the assay with MCF7; in the assay on MDA-MB-231 [7]; in assay [8]) was inactive. Besides, in the assay on MDA-MB-231 [6], the outcome was Active.

The term IC50 denotes the point on the concentration scale where inhibition reaches its midpoint.

The values are drawn from ChEMBL document CHEMBL4725483, “Simultaneous Inhibition of SIRT2 Deacetylase and Defatty-Acylase Activities via a PROTAC Strategy” (ACS Med Chem Lett, 2020).
